According to ChEMBL document CHEMBL1629439, “High-throughput identification of antibacterials against methicillin-resistant Staphylococcus aureus (MRSA) and the transglycosylase” (Bioorg Med Chem, 2010):
In brackets after ≈: the same amount, converted by molar mass.

What was measured:
Pseudomonas aeruginosa = experiment: Antimicrobial activity against Pseudomonas aeruginosa ATCC 25619 after 18 to 24 hrs by alamar blue assay; assay type: functional; details: Pseudomonas aeruginosa, ATCC 25619; read-out: MIC
Procedure, shortened: (§1)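 Broth microdilution per NCCLS in Mueller-Hinton broth, 8-point twofold dilutions, 384-well format. Exponential-phase cells at 5 × 10^5 cells/ml incubated with compound 18–24 h at 37 °C, then 20% Alamar blue added and fluorescence read. MIC90 taken as the lowest concentration preventing at least 90% bacterial growth.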

[1] = test system: Stenotrophomonas maltophilia; experiment: Antimicrobial activity against Stenotrophomonas maltophilia ATCC 13637 after 18 to 24 hrs by alamar blue assay; assay type: functional; details: Stenotrophomonas maltophilia, ATCC 13637; read-out: MIC; procedure, shortened: as §1
Staphylococcus aureus [2] = experiment: Antimicrobial activity against Staphylococcus aureus ATCC 29213 after 18 to 24 hrs by alamar blue assay
Bacillus subtilis = experiment: Antimicrobial activity against Bacillus subtilis ATCC 23857 after 18 to 24 hrs by alamar blue assay; assay type: functional; procedure, shortened: as §1
Acinetobacter baumannii = experiment: Antimicrobial activity against Acinetobacter baumannii ATCC 49139 after 18 to 24 hrs by alamar blue assay; assay type: functional; details: Acinetobacter baumannii, ATCC 49139; read-out: MIC; procedure, shortened: as §1
Staphylococcus aureus [3] = experiment: Antimicrobial activity against methicillin-resistant Staphylococcus aureus ATCC 33592 after 18 to 24 hrs by alamar blue assay; assay type: functional; details: Staphylococcus aureus, ATCC 33592; read-out: MIC
Procedure, shortened: (§2)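 Broth microdilution per NCCLS standard, Mueller-Hinton broth, 8-point twofold dilutions; exponentially growing cells at 5 10^5 cells/ml with compound, 18–24 h at 37 C; 20% Alamar blue added, fluorescence read; MIC90 taken as lowest concentration preventing at least 90% growth.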

Serratia marcescens = experiment: Antimicrobial activity against Serratia marcescens ATCC 14756 after 18 to 24 hrs by alamar blue assay; assay type: functional; details: Serratia marcescens, ATCC 14756; read-out: MIC; procedure, shortened: as §1
Staphylococcus aureus [4] = experiment: Antimicrobial activity against methicillin-resistant Staphylococcus aureus isolate NTUH4722 after 18 to 24 hrs by alamar blue assay; assay type: functional; procedure, shortened: as §2
Escherichia coli = experiment: Antimicrobial activity against Escherichia coli ATCC […] after 18 to 24 hrs by alamar blue assay; assay type: functional; details: Escherichia coli; read-out: MIC; procedure, shortened: as §1
[5] = test system: Mycolicibacterium smegmatis; experiment: Antimicrobial activity against Mycobacterium smegmatis BCRC 11565 after 18 to 24 hrs by alamar blue assay; assay type: functional; details: Mycolicibacterium smegmatis, BCRC 11565; read-out: MIC; procedure, shortened: as §1
Staphylococcus aureus [6] = experiment: Antimicrobial activity against oxacillin- and methicillin-resistant Staphylococcus aureus isolate Sa-OXA-R2 after 18 to 24 hrs by alamar blue assay; assay type: functional; procedure, shortened: as §2

`O=C(Nc1cccc(C2=Nc3ccccc3C2)c1)c1ccc([N+](=O)[O-])o1` gave an MIC (Pseudomonas aeruginosa) of 128 µg/mL (≈ 369 µM), an MIC [1] of 32 µg/mL (≈ 92.1 µM) and an MIC (Staphylococcus aureus [2]) of 0.5 µg/mL (≈ 1.44 µM). For the same molecule, the MIC (Bacillus subtilis) was 0.06 µg/mL (≈ 0.173 µM), the MIC (Acinetobacter baumannii) was 12 µg/mL (≈ 34.5 µM) and the MIC (Staphylococcus aureus [3]) was 0.25 µg/mL (≈ 0.72 µM). It also gave an MIC (Serratia marcescens) of 32 µg/mL (≈ 92.1 µM), an MIC (Staphylococcus aureus [4]) of 0.5 µg/mL (≈ 1.44 µM) and an MIC (Escherichia coli) of 256 µg/mL (≈ 737 µM). For the same molecule, the MIC [5] was 0.5 µg/mL (≈ 1.44 µM) and the MIC (Staphylococcus aureus [6]) was 0.5 µg/mL (≈ 1.44 µM).
For `Cc1c(CC(=O)N2CCC(C(=O)O)CC2)c(=O)oc2c(C)c3occ(-c4ccc(Cl)cc4)c3cc12`, the MIC (Pseudomonas aeruginosa) was greater than 256 µg/mL, the MIC [1] was greater than 256 µg/mL and the MIC (Staphylococcus aureus [2]) was 2.5 µg/mL (≈ 5.06 µM). It also gave an MIC (Bacillus subtilis) greater than 64 µg/mL, an MIC (Acinetobacter baumannii) greater than 256 µg/mL and an MIC (Staphylococcus aureus [3]) of 1.25 µg/mL (≈ 2.53 µM). The MIC (Serratia marcescens) was greater than 256 µg/mL, the MIC (Staphylococcus aureus [4]) was 2.5 µg/mL (≈ 5.06 µM) and the MIC (Escherichia coli) was greater than 256 µg/mL. The MIC [5] was 1 µg/mL (≈ 2.02 µM) and the MIC (Staphylococcus aureus [6]) was 2.5 µg/mL (≈ 5.06 µM).
For `CCC(NC(=O)Cc1c(C)c2cc3c(-c4ccc(Cl)cc4)coc3c(C)c2oc1=O)C(=O)O` (stereo unspecified), the MIC (Pseudomonas aeruginosa) was greater than 256 µg/mL, the MIC [1] was greater than 256 µg/mL and the MIC (Staphylococcus aureus [2]) was 2.5 µg/mL (≈ 5.34 µM). It also gave an MIC (Bacillus subtilis) greater than 64 µg/mL, an MIC (Acinetobacter baumannii) greater than 256 µg/mL and an MIC (Staphylococcus aureus [3]) of 5 µg/mL (≈ 10.7 µM). It also gave an MIC (Serratia marcescens) greater than 256 µg/mL, an MIC (Staphylococcus aureus [4]) of 2.5 µg/mL (≈ 5.34 µM) and an MIC (Escherichia coli) greater than 256 µg/mL. For the same molecule, the MIC [5] was 1 µg/mL (≈ 2.14 µM) and the MIC (Staphylococcus aureus [6]) was 2.5 µg/mL (≈ 5.34 µM).
`COC(=O)c1ccccc1NC(=O)c1ccc([N+](=O)[O-])o1` was tested, and the MIC (Pseudomonas aeruginosa) was 128 µg/mL (≈ 441 µM), the MIC [1] was 32 µg/mL (≈ 110 µM) and the MIC (Staphylococcus aureus [2]) was 8 µg/mL (≈ 27.6 µM). It also gave an MIC (Bacillus subtilis) of 0.06 µg/mL (≈ 0.207 µM), an MIC (Acinetobacter baumannii) of 12 µg/mL (≈ 41.3 µM) and an MIC (Staphylococcus aureus [3]) of 0.5 µg/mL (≈ 1.72 µM). The MIC (Serratia marcescens) was 32 µg/mL (≈ 110 µM), the MIC (Staphylococcus aureus [4]) was 4 µg/mL (≈ 13.8 µM) and the MIC (Escherichia coli) was 256 µg/mL (≈ 882 µM). It also gave an MIC [5] of 0.5 µg/mL (≈ 1.72 µM) and an MIC (Staphylococcus aureus [6]) of 2 µg/mL (≈ 6.89 µM).
`O=C(Nc1nnc(-c2ccc(Br)cc2)o1)c1cccc(F)c1` gave an MIC (Pseudomonas aeruginosa) greater than 256 µg/mL, an MIC [1] greater than 256 µg/mL and an MIC (Staphylococcus aureus [2]) of 2 µg/mL (≈ 5.52 µM). For the same molecule, the MIC (Bacillus subtilis) was 0.5 µg/mL (≈ 1.38 µM), the MIC (Acinetobacter baumannii) was greater than 256 µg/mL and the MIC (Staphylococcus aureus [3]) was 0.5 µg/mL (≈ 1.38 µM). The MIC (Serratia marcescens) was greater than 256 µg/mL, the MIC (Staphylococcus aureus [4]) was 0.5 µg/mL (≈ 1.38 µM) and the MIC (Escherichia coli) was greater than 256 µg/mL. For the same molecule, the MIC [5] was 0.5 µg/mL (≈ 1.38 µM) and the MIC (Staphylococcus aureus [6]) was 0.5 µg/mL (≈ 1.38 µM).
Molecule `O=C1c2cc([N+](=O)[O-])cc3cc([N+](=O)[O-])cc(c23)C(=O)N1Nc1ccc(Cl)cc1` has an MIC (Pseudomonas aeruginosa) greater than 256 µg/mL, an MIC [1] greater than 256 µg/mL and an MIC (Staphylococcus aureus [2]) of 2.5 µg/mL (≈ 6.06 µM). It also gave an MIC (Bacillus subtilis) of 4 µg/mL (≈ 9.69 µM), an MIC (Acinetobacter baumannii) greater than 256 µg/mL and an MIC (Staphylococcus aureus [3]) of 2.5 µg/mL (≈ 6.06 µM). It also gave an MIC (Serratia marcescens) greater than 256 µg/mL, an MIC (Staphylococcus aureus [4]) of 2.5 µg/mL (≈ 6.06 µM) and an MIC (Escherichia coli) greater than 256 µg/mL. It also gave an MIC [5] of 4 µg/mL (≈ 9.69 µM) and an MIC (Staphylococcus aureus [6]) of 2.5 µg/mL (≈ 6.06 µM).
`O=C(Nc1nnc(-c2ccc(Br)cc2)o1)c1cccc(C(F)(F)F)c1` showed an MIC (Pseudomonas aeruginosa) greater than 256 µg/mL, an MIC [1] greater than 256 µg/mL and an MIC (Staphylococcus aureus [2]) of 1 µg/mL (≈ 2.43 µM). For the same molecule, the MIC (Bacillus subtilis) was 0.5 µg/mL (≈ 1.21 µM), the MIC (Acinetobacter baumannii) was greater than 256 µg/mL and the MIC (Staphylococcus aureus [3]) was 1 µg/mL (≈ 2.43 µM). For the same molecule, the MIC (Serratia marcescens) was greater than 256 µg/mL, the MIC (Staphylococcus aureus [4]) was 0.5 µg/mL (≈ 1.21 µM) and the MIC (Escherichia coli) was greater than 256 µg/mL. For the same molecule, the MIC [5] was 0.5 µg/mL (≈ 1.21 µM) and the MIC (Staphylococcus aureus [6]) was 0.125 µg/mL (≈ 0.303 µM).
`CSC[C@H](NC(=O)Cc1c(C)c2cc3c(-c4ccc(Cl)cc4)coc3c(C)c2oc1=O)C(=O)O` showed an MIC (Pseudomonas aeruginosa) greater than 256 µg/mL, an MIC [1] greater than 256 µg/mL and an MIC (Staphylococcus aureus [2]) of 2.5 µg/mL (≈ 5 µM). For the same molecule, the MIC (Bacillus subtilis) was greater than 64 µg/mL, the MIC (Acinetobacter baumannii) was greater than 256 µg/mL and the MIC (Staphylococcus aureus [3]) was 1.25 µg/mL (≈ 2.5 µM). For the same molecule, the MIC (Serratia marcescens) was greater than 256 µg/mL, the MIC (Staphylococcus aureus [4]) was 2.5 µg/mL (≈ 5 µM) and the MIC (Escherichia coli) was greater than 256 µg/mL. The MIC [5] was 1 µg/mL (≈ 2 µM) and the MIC (Staphylococcus aureus [6]) was 2.5 µg/mL (≈ 5 µM).
For `Cc1c(CCC(=O)O)c(=O)oc2c(C)c3occ(-c4ccc(Br)cc4)c3cc12`, the MIC (Pseudomonas aeruginosa) was greater than 256 µg/mL, the MIC [1] was greater than 256 µg/mL and the MIC (Staphylococcus aureus [2]) was 0.5 µg/mL (≈ 1.13 µM). For the same molecule, the MIC (Bacillus subtilis) was greater than 64 µg/mL, the MIC (Acinetobacter baumannii) was greater than 256 µg/mL and the MIC (Staphylococcus aureus [3]) was 1 µg/mL (≈ 2.27 µM). For the same molecule, the MIC (Serratia marcescens) was greater than 256 µg/mL, the MIC (Staphylococcus aureus [4]) was 0.5 µg/mL (≈ 1.13 µM) and the MIC (Escherichia coli) was greater than 256 µg/mL. It also gave an MIC [5] of 1 µg/mL (≈ 2.27 µM) and an MIC (Staphylococcus aureus [6]) of 1 µg/mL (≈ 2.27 µM).
`O=C(Nc1cccc2c1C(=O)NC2=O)c1ccc([N+](=O)[O-])o1` gave an MIC (Pseudomonas aeruginosa) of 128 µg/mL (≈ 425 µM), an MIC [1] of 32 µg/mL (≈ 106 µM) and an MIC (Staphylococcus aureus [2]) of 4 µg/mL (≈ 13.3 µM). It also gave an MIC (Bacillus subtilis) of 0.06 µg/mL (≈ 0.199 µM), an MIC (Acinetobacter baumannii) of 12 µg/mL (≈ 39.8 µM) and an MIC (Staphylococcus aureus [3]) of 1 µg/mL (≈ 3.32 µM). For the same molecule, the MIC (Serratia marcescens) was 32 µg/mL (≈ 106 µM), the MIC (Staphylococcus aureus [4]) was 2 µg/mL (≈ 6.64 µM) and the MIC (Escherichia coli) was 256 µg/mL (≈ 850 µM). The MIC [5] was 0.5 µg/mL (≈ 1.66 µM) and the MIC (Staphylococcus aureus [6]) was 2 µg/mL (≈ 6.64 µM).
`Cc1c(CC(=O)N2CCC(C(=O)O)CC2)c(=O)oc2c(C)c3occ(-c4ccc(F)cc4)c3cc12` showed an MIC (Pseudomonas aeruginosa) greater than 256 µg/mL, an MIC [1] greater than 256 µg/mL and an MIC (Staphylococcus aureus [2]) of 2.5 µg/mL (≈ 5.24 µM). For the same molecule, the MIC (Bacillus subtilis) was greater than 64 µg/mL, the MIC (Acinetobacter baumannii) was greater than 256 µg/mL and the MIC (Staphylococcus aureus [3]) was 1.25 µg/mL (≈ 2.62 µM). The MIC (Serratia marcescens) was greater than 256 µg/mL, the MIC (Staphylococcus aureus [4]) was 2.5 µg/mL (≈ 5.24 µM) and the MIC (Escherichia coli) was greater than 256 µg/mL. For the same molecule, the MIC [5] was 1 µg/mL (≈ 2.09 µM) and the MIC (Staphylococcus aureus [6]) was 2.5 µg/mL (≈ 5.24 µM).
